Most compounds without a hit are left out; they make up all but 1.6% or so of the library.
TDP2 inh: human TDP2 enzyme inhibitors, primary screen, biochemical, epi absorbance, recombinant enzyme. Tyrosyl-DNA phosphodiesterase 2 (Homo sapiens), O95551. T5PNP hydrolysis, p-nitrophenol absorbance 415 nm. inhibition, % at 12.8 µM. actives 0.34% (n = 370,000). AID 720702, 2013;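 active = inhibition above the mean of all tested compounds plus 3 SD, set per campaign, cut at about 25% in these data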
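Assay system: recombinant human TDP2 / Reagent: T5PNP substrate at 5 mM, a TopII-DNA adduct mimic / Measured by: epi absorbance from released p-nitrophenol / Evaluation: % inhibition relative to enzyme-containing and enzyme-free wells / Control set: enzyme-free and DMSO wells / Replicates: each compound tested once, singlicate / Schedule: enzyme reaction with compound for 2 h at 37 °C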
LEDGF integ inh: blockers of LEDGF/p75-dependent integrase strand transfer – biochemical, TR-FRET, high throughput, primary screen | HIV-1 integrase (with human LEDGF/p75) | TR-FRET IN-LEDGF/p75 DNA integration, Eu/Cy5 | inhibition, % at 3.7 µM | actives 0.64% (n = 370,000);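 active = inhibition above the screen-wide mean plus 3 SD, cut at about 13% in these data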;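 also: signal is the Cy5 over europium emission ratio at 671 and 618 nm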
UHRF1 binding: UHRF1 methylated DNA binding inhibitors, primary screen, counter-screen for MBD2 inhibitor project, biochemical, TR-FRET, human UHRF1, single concentration. UHRF1 binding to methylated oligo. actives 0.75% (n = 370,000). inhibition, % at 4.4 µM. AID 687016, 2013; in the data active = inhibition above about 21%;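 also: UHRF1 SRA domain binding a hemimethylated CpG hairpin DNA probe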
MBD2 inh: inhibitors of MBD2 binding to methylated DNA, primary screen, biochemical, TR-FRET, DNA-binding domain, human. AID 686964, 2013. inhibition, % at 4.4 µM. MBD2 binding to methylated oligonucleotide. actives 0.31% (n = 370,000); in the data active = inhibition above about 13%
Target sequence (Q9UBB5 whole entry, looked up, the tested form may be a part): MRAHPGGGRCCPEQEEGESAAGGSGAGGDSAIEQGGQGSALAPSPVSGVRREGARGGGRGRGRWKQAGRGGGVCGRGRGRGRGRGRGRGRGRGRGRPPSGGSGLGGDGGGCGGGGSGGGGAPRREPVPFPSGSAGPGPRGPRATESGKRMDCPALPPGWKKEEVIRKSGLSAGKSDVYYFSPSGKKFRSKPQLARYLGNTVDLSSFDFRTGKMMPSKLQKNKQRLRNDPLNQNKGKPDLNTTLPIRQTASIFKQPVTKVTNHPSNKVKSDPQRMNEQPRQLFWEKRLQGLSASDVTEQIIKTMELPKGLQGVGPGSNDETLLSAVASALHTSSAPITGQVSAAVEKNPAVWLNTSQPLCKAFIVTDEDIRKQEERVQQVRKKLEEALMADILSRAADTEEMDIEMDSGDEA
Numbers stand for hits; . = inactive.

SMILES | TDP2 inh | LEDGF integ inh | UHRF1 binding | MBD2 inh
Cc1ccc(/C=C2\SC(=S)N(CC3CCCO3)C2=O)o1 (configuration not stated) | . | . | . | .
COc1ccc(/C=C/c2nc(-c3ccccc3O)n[nH]2)cc1 | . | . | 66 | .
COc1ccc(CCNC(=O)CN(c2cccc([N+](=O)[O-])c2)S(C)(=O)=O)cc1 | . | . | 37.6 | .
CN(C)[C@H]1CCN(c2ccc3c(c2)O[C@H]2CCN(C2)S3(=O)=O)C1 | . | . | . | .
Cc1ccc(S(=O)(=O)N(CC(=O)NCCC2=CCCCC2)Cc2ccccc2)cc1 | . | . | 28 | .
O=c1cc(-c2ccc(O)cc2)oc2c([C@@H]3O[C@H](CO)[C@@H](O)[C@H](O)[C@H]3O)c(O)c([C@@H]3O[C@H](CO)[C@@H](O)[C@H](O)[C@H]3O)c(O)c12 | . | . | . | .
NS(=O)(=O)c1ccc(N/N=C/c2ccc(O)cc2O)c([N+](=O)[O-])c1 | . | . | . | .
COC(=O)[C@]12C[C@H](CC(=O)NCc3ccc(OC)c(OC)c3)C(=O)N(CCc3ccc(OC)c(OC)c3)C1=C[C@H](C1CCCC1)O[C@@H]2C | . | . | . | .
CCOC(=O)c1[nH]ncc1CN1CCCC(C(=O)c2ccc(SC)cc2)C1 (configuration not stated) | . | . | . | .
O=C(CN1CCN(c2ccccn2)CC1)NC1CCCC1 | . | . | 24.1 | .
COc1ccccc1N1CCN(S(=O)(=O)c2cccs2)CC1 | . | . | 39 | .
CC(C)(C)c1ccc(C(=O)NC(=S)N2CCCCCC2)cc1 | . | 21 | . | .
O=C(O)c1ccc(C(=O)c2ccc3c(c2)C(=O)N(CCO)C3=O)cc1 | . | . | 22 | .
Cc1ccn2c(Cc3ccccc3)c(-c3ccccc3)nc2c1 | . | . | 21 | .
CCc1ccccc1NS(=O)(=O)c1c(C(=O)N2CCCCCC2)c(C)n(C)c1C | . | . | 21 | .
COC(=O)C1=C(C)N(C2CCCCC2)C(=O)/C1=C\c1cccs1 | . | . | 53 | .
Cc1cc(C)cc(NC(=O)N2CCC(c3nc4ccc(Cl)cc4[nH]3)CC2)c1 | . | . | . | .
CC(=O)c1cnc2cc(-c3ccc(C)cc3)nn2c1C | . | . | . | .
COC(=O)CCC1NC(=O)C(Cc2c[nH]c3ccccc23)NC(=O)C2CC(=O)OC(C)C(NC(=O)C(C)NC(=O)C3CCCN3C(=O)C3CCCN3C(=O)C(C)NC(C)=O)C(=O)NC(CC(C)C)C(=O)NC(CCCCNC(=O)CCC(C(=O)NC(Cc3ccc(O)cc3)C(=O)O)NC1=O)C(=O)NC(Cc1c[nH]c3ccccc13)C(=O)N1CCCC1C(=O)NC(CO)C(=O)N2 (configuration not stated) | . | . | . | .
O=C(NC1CCCCN(Cc2ccc(Cl)cc2)C1=O)c1cccc([N+](=O)[O-])c1 (configuration not stated) | . | . | . | .
COc1ccc(CCN(C(=O)C(F)(F)F)C(C(=O)NC2CCCCC2)c2ccc(C)s2)cc1OC (configuration not stated) | . | . | 29 | .
Fc1cccc(Cl)c1/C=N/Nc1ccccn1 | . | . | . | .
CCCCc1nc(Cl)c(C#N)c2c1CCCC2 | . | . | 38 | .
COc1ccc(C=O)cc1-c1cc(C(C)=O)c2n(c1=O)CCC2 | . | . | . | .
Cc1ccccc1Cn1cc(CN2[C@@H](CC(C)C)COc3cccc(F)c3S2(=O)=O)nn1 | . | . | . | .
SMILES | TDP2 inh | LEDGF integ inh | UHRF1 binding | MBD2 inh
O=C(Cc1c[nH]c2ccccc12)OCC(=O)c1ccccc1 | . | . | 29.1 | .
Cc1nn(-c2ccccc2)c(C)c1C(=O)Oc1ccccc1 | . | . | 32 | .
O=C(O)[C@@H]1C[C@@H](O)CN1 | . | . | . | .
Cc1cc(-c2ccccc2)c2c(=O)[nH][nH]c2n1 | . | . | 49 | .
CN(C)CCNC(=O)c1cccc2ccc(-c3ccc(-c4ccccc4)cc3)nc12 | . | . | 37 | .
COc1ccc(C)cc1NC(=O)C(Sc1nncn1C)c1ccccc1 (configuration not stated) | . | . | 24 | .
Cc1ccc(CNC(=O)C2CC(=O)N(C3CCCCCC3)C2)cc1 (configuration not stated) | . | . | 36.8 | .
CC1=NN2C(=N)/C(=C\c3ccc(SCc4ccccc4)o3)C(=O)N=C2S1 | . | . | . | .
Cc1nc(C(F)(F)F)ccc1C(=O)NCC(O)c1ccccc1 (configuration not stated) | . | . | 46 | .
O=C(C1CC12CCCC2)N1CCC(CO)(Cc2ccccc2Cl)CC1 (configuration not stated) | . | . | 45.0 | .
O=[N+]([O-])c1ccc(/C=C/c2ccncc2)cc1 | . | . | . | .
